The record followed here is article PMC9085298 (RSC Advances, 2018).

Series [1] concerns HepDES19 cells. In words: MTS cytotoxicity assay. Format: cell-based. The note with it: read-out: CC50 (MTS); HepDES19 cells, 72 h, mitochondrial function. The essentials:
(§1)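 HepDES19 cells seeded at 1.0 × 10^4/well in DMEM with 10% FBS, 1% penicillin/streptomycin, 1% nonessential amino acids and 1% glutamine. Test compound in medium (1% DMSO final) added 48 h after plating, triplicate per concentration. After 72 h, MTS added for 90 min; absorbance at 490 nm. CC50 is 50% viability loss versus untreated cells, from a variable-slope log[inhibitor]–response fit.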
(Tetrazolium dyes change colour on reduction, which living cells bring about.)

In series [2] the test system is C. neoformans var grubii, KN99 (serotype A, MATα). Put plainly: Inhibition of C. neoformans growth. Format: cell-based, Cryptococcus neoformans. The essentials:
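Test compound 0.19–50 μM, 48 h at 35 °C, density read at OD650. Growth expressed as % of DMSO-only cells. MIC80 is the minimal concentration inhibiting 80% growth versus vehicle. Triplicates; average of ≥2 independent assays.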

The subject of series [3] is HepDES19 cells. In words: Neutral red cytotoxicity assay. Format: cell-based. Conditions: read-out: CC50 (neutral red); HepDES19 cells, 72 h, lysosomal function. The gist of the method:
(§2)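 HepDES19 cells seeded at 1.0 × 10^4/well in DMEM with 10% FBS, 1% penicillin/streptomycin, 1% nonessential amino acids and 1% glutamine. Test compound (1% DMSO final) added 48 h after plating, triplicate per concentration, and incubated 72 h. Viability measured by neutral red uptake. CC50 is 50% inhibition versus vehicle control, from a 4-variable slope fit of log-transformed data.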

In series [4] the test system is Staphylococcus aureus (ATCC 29213). Put plainly: MIC80 by broth microdilution. Format: cell-based. Conditions: for Bacteria MIC80 S. aureus (29213): concentration inhibiting growth ≥80% vs vehicle, 16–24 h, 35 °C; for MIC80: Staphylococcus aureus, ATCC29213, read-out: Bacteria MIC80 S. aureus (29213). The gist of the method: (§3)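 CLSI broth microdilution in cation-adjusted Mueller–Hinton II broth with a 1.5-fold test-compound dilution series. Overnight culture adjusted to 5 × 10^5 CFU mL−1 final. Incubated 16–24 h at 35 °C ± 2 °C, then growth read by absorbance (OD600). MIC80 is the concentration giving ≥80% growth inhibition versus vehicle-treated cultures. Each value is the average of at least two independent determinations.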
In general terms: In broth dilution the organism is exposed to a series of concentrations in liquid medium.

A short description of the next series: MTS cytotoxicity assay. Format: cell-based. Conditions: human, HepDES19 cells (hepatoblastoma cells). The gist of the method:
as §1

Series [5] concerns Pseudomonas aeruginosa (ATCC 27853). In words: MIC80 by broth microdilution. Format: cell-based. Conditions: concentration inhibiting growth ≥80% vs vehicle; 16–24 h, 35 °C. The essentials: as §3
In series [6] the test system is Escherichia coli (ATCC 35218). Put plainly: MIC80 by broth microdilution. The note with it: for MIC80: Escherichia coli, ATCC35218, read-out: Bacteria MIC80 E. coli (35218). Format: cell-based. The gist of the method: as §3
Series [7] is described as follows: Neutral red cytotoxicity assay. Format: cell-based. The note with it: human, HepDES19 cells (hepatoblastoma cells). The essentials: as §2
Series [8] relates to Acinetobacter baumannii (from a patient). Put plainly: MIC80 by broth microdilution. Format: cell-based. The note with it: for MIC80: Acinetobacter baumannii, read-out: Bacteria MIC80 A. baumannii (from a patient). The gist of the method:
as §3

[9] abbreviates: concentration inhibiting growth ≥80% vs vehicle, 16–24 h, 35 °C.

In brackets after ≈: the same amount, converted by molar mass.

As usually defined, the CC50 is the concentration that lowers cell viability or growth by half. With “7-Hydroxy-3-isopropylcyclohepta-2,4,5-triene-1-thione [Compound 11]”, the CC50 was determined as 64.2 µM with HepDES19 cells [1] and 30.4 µM with HepDES19 cells [3]. The “C. neoformans MIC80” value in [2] (minimal concentration inhibiting 80% of growth, 48 h, 35 °C, YNB-02 + 1% DMSO) was 24 µM. Further, the “Bacteria MIC80 S. aureus (29213)” value in series [4] was 16 µM.

One may read the MIC80 as the lowest concentration that inhibits either 80% of growth or 80% of the strains tested, depending on the study. For the molecule `Cc1ccc(S(=O)(=O)Oc2cccc(C(C)C)cc2=O)cc1` [Compound 8, 6-(1-Methylethyl)-2-[[(4-methylphenyl)sulfonyl]oxy]-2,4,6-cycloheptatrien-1-one], the results for the CC50 at 72 h (in the series “MTS cytotoxicity assay”; in series [7]) were 33.6 µM and 31.8 µM, respectively. In addition, the “Bacteria MIC80 P. aeruginosa (27853)” value in series [5] was greater than 100 µM. Moreover, the MIC80 in series [6], in series [8] and in series [4] was greater than 100 µM in each case. Also, the “Bacteria MIC80 E. coli (35218)” value in series [6] (setting [9]) is greater than 100 µM. For the same molecule, the “Bacteria MIC80 A. baumannii (from a patient)” value in series [8] (setting [9]) is greater than 100 µM. Also, in series [4], the “Bacteria MIC80 S. aureus (29213)” value is greater than 100 µM.

With `Cc1ccc(S(=O)(=O)Oc2cc(C(C)C)cccc2=O)cc1` [Compound 9, 4-(1-Methylethyl)-2-[[(4-methylphenyl)sulfonyl]oxy]-2,4,6-cycloheptatrien-1-one], the figures for the CC50 at 72 h (in the series “MTS cytotoxicity assay”; in series [7]) were 34.2 µM and 19.5 µM, respectively. Moreover, the MIC80 was greater than 100 µM in [6], greater than 100 µM in series [8] and 8.8 µM (≈ 2.8 µg/mL) in series [4]. In addition, in series [4] (relative to natural product 2), the “fold increase in antibacterial activity against S. aureus” value is reported as 8 fold.

For `CC(C)c1cccc(=S)c(O)c1` [Compound 10, 2-Hydroxy-4-isopropylcyclohepta-2,4,6-triene-1-thione], the CC50 at 72 h in the series “MTS cytotoxicity assay” is 95 µM; in series [7] it was 39.7 µM. Further, the “fold less activity against C. neoformans” value in [2] (relative to hydroxy tropolone 2) is greater than 2 fold. Moreover, the MIC80 in series [6], in series [8] and in series [4] was greater than 100 µM throughout.
